# Active and inactive are the calls of the source. The rule behind the calls is not given here.
# What was measured:
# [1] = molecular target: Phosphatidylinositol 4,5-bisphosphate 3-kinase catalytic subunit gamma isoform (Homo sapiens, UniProt P48736); experiment: Inhibition of recombinant PI3Kgamma
# Outline: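 Luminescence kinase assay with recombinant PI3K p120 gamma (250-500 ng/well), ambient temperature, in 20 mM Tris pH 7.4, 4 mM MgCl2, 10 mM NaCl, 50 µM PIP2 substrate. Compound added in DMSO at 100 to 0.001 µM final. ATP added from a 3 µM stock. Stopped after 90 min with Kinase-Glo and read by luminescence. IC50 from nonlinear curve fit.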
# [2] = Volume of distribution at steady state in Sprague-Dawley rat at 5.0 mg/kg, iv; format: ADME, organism-based; parameters: dose 5 mg/kg, route intravenous; conditions: in vivo, read-out: Vdss
# Outline: (§1)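 Male Sprague-Dawley rats (200-250 g, N = 5 per dose) were given a single iv tail bolus of 0.5 or 5 mg/kg in aqueous 9.5% Captisol. Jugular-catheter blood was drawn at 5, 15, 30 min and 1, 2, 4, 6, 8, 24 h. Plasma was acetonitrile-extracted and quantified by LC/MS/MS (calibration 1-10 000 ng/mL). Parameters were derived noncompartmentally, with CL = dose/AUC(0-inf) and Vdss = CL × MRT.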
# [3] = Half life in Sprague-Dawley rat at 0.5 mg/kg, iv; format: ADME, organism-based; parameters: dose 0.5 mg/kg, route intravenous; conditions: in vivo; outline: as §1
# [4] = molecular target: Serine/threonine-protein kinase mTOR (Homo sapiens) (UniProt P42345); experiment: Inhibition of VEGF-induced phosphorylation of mTOR at 10 uM
# Outline: (§2)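 HUVECs (passage 2-4) were serum-starved for 4 h in EBM-2, then exposed for 10 min to 20 ng/mL recombinant human VEGF with or without 10 µM compound in DMSO. Cells were PBS-rinsed and lysed in RIPA, and lysates were normalized by BCA. Samples were screened externally by Western-blot-based antibody panels covering 73 phosphorylated kinases.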
# [5] = Cmax in Sprague-Dawley rat at 0.5 mg/kg, iv; format: ADME, organism-based; parameters: dose 0.5 mg/kg, route intravenous; conditions: in vivo; outline: as §1
# [6] = Plasma concentration in Sprague-Dawley rat at 0.5 mg/kg, iv; format: ADME, organism-based; parameters: dose 0.5 mg/kg, route intravenous; outline: as §1
# HUVEC = experiment: Inhibition of VEGF-induced VE-cadherin phosphorylation in HUVEC cells by Western blot at 10 uM; format: cell-based; conditions: Homo sapiens
# Outline: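 Serum-starved HUVECs were pretreated for 15 min with compound (0.125-10 µM) or vehicle, then given 20 ng/mL recombinant VEGF for 5 min. RIPA lysates were loaded at equal protein (BCA, with β-actin as loading control) on SDS-PAGE. Blots were probed for phospho-VE-cadherin, stripped, and reprobed for total VE-cadherin.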
# [7] = Plasma concentration in Sprague-Dawley rat at 5.0 mg/kg, iv; format: ADME, organism-based; parameters: dose 5 mg/kg, route intravenous; outline: as §1
# [8] = Half life in Sprague-Dawley rat at 5.0 mg/kg, iv; format: ADME, organism-based; parameters: dose 5 mg/kg, route intravenous; conditions: in vivo; outline: as §1
# [9] = AUC (0 to infinity) in Sprague-Dawley rat at 0.5 mg/kg, iv; format: ADME, organism-based; parameters: time infinity, dose 0.5 mg/kg, route intravenous; conditions: plasma
# Outline: (§3)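 Male Sprague-Dawley rats (200-250 g, N = 5 per dose) given a single iv tail bolus in aqueous 9.5% Captisol. Serial plasma was taken via jugular catheter from 5 min to 24 h. Samples were acetonitrile-extracted with internal standard and quantified by LC/MS/MS (calibration 1-10 000 ng/mL). AUC(0-inf) came from noncompartmental analysis.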
# [10] = Clearance in Sprague-Dawley rat at 5.0 mg/kg, iv; format: ADME, organism-based; parameters: dose 5 mg/kg, route intravenous; conditions: in vivo; outline: as §1
# [11] = AUC (0 to infinity) in Sprague-Dawley rat at 5.0 mg/kg, iv; format: ADME, organism-based; parameters: time infinity, dose 5 mg/kg, route intravenous; conditions: plasma; outline: as §3
# [12] = Cmax in Sprague-Dawley rat at 5.0 mg/kg, iv; format: ADME, organism-based; parameters: dose 5 mg/kg, route intravenous; conditions: in vivo; outline: as §1
# [13] = molecular target: RAC-alpha serine/threonine-protein kinase (Homo sapiens) (UniProt P31749); experiment: Inhibition of FGF-induced AKT phosphorylation in HUVEC cells by Western blot at 10 uM; format: cell-based
# Outline: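 Serum-starved HUVECs were pretreated for 15 min with compound (0.125-10 µM) or vehicle, then stimulated for 5 min with 20 ng/mL recombinant bFGF. Cells were lysed in RIPA, protein was normalized by BCA, and lysates were run on SDS-PAGE. Blots were probed for phospho-Akt, stripped, and reprobed for total Akt.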
# [14] = molecular target: Ribosomal protein S6 kinase beta-1 (Homo sapiens) (UniProt P23443); experiment: Inhibition of VEGF-induced phosphorylation of p70S6 at 10 uM; outline: as §2
# [15] = Volume of distribution at steady state in Sprague-Dawley rat at 0.5 mg/kg, iv; format: ADME, organism-based; parameters: dose 0.5 mg/kg, route intravenous; conditions: in vivo, read-out: Vdss; outline: as §1
# [16] = Clearance in Sprague-Dawley rat at 0.5 mg/kg, iv; format: ADME, organism-based; parameters: dose 0.5 mg/kg, route intravenous; conditions: in vivo; outline: as §1
# RAC-alpha serine/threonine-protein kinase (Homo sapiens), sequence (P31749 whole entry): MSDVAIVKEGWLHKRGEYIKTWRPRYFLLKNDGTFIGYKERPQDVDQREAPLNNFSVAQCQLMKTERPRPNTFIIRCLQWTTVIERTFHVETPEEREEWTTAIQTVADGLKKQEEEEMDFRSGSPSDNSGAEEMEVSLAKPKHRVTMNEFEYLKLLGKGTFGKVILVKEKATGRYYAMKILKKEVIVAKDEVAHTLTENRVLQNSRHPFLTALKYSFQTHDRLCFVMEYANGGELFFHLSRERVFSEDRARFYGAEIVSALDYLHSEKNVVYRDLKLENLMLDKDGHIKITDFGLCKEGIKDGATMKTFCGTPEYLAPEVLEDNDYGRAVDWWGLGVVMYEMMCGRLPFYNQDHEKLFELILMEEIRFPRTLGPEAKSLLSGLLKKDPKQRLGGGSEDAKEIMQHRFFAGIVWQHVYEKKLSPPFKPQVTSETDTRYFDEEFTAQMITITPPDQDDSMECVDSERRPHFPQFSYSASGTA
# Ribosomal protein S6 kinase beta-1 (Homo sapiens), sequence (P23443 whole entry, looked up): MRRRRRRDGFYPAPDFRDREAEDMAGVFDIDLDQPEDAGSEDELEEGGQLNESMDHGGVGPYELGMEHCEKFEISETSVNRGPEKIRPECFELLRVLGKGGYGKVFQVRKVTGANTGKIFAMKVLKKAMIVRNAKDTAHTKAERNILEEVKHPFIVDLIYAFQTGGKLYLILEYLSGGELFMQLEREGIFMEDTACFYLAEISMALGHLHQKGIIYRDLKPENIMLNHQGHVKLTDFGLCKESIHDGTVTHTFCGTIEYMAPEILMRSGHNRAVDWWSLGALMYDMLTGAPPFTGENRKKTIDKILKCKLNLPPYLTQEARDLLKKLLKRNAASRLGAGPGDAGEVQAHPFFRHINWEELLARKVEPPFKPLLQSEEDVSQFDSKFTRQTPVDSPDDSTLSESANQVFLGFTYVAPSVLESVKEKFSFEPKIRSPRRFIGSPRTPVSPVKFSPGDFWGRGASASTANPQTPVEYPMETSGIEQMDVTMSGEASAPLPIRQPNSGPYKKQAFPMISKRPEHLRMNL
SMILES,Activity [1],IC50 [1],also measured
Oc1cccc(-c2nc3nc(NCCCN4CCOCC4)nc(NCCCN4CCOCC4)c3nc2-c2cccc(O)c2)c1,inactive,–,–
Nc1ccc2nc(-c3ccc(O)cc3)c(-c3ccc(O)cc3)nc2n1,inactive,–,–
Nc1nc(N)c2nc(-c3cccc(O)c3)c(-c3cccc(O)c3)nc2n1 [TG100-115],–,–,Vd [2]: 4.4 L/kg; half-life [3]: 24 min; Activity [4]: Active; Cmax [5]: 363 ng/mL; C0 [6]: 713 ng/mL; Activity (HUVEC): Active; C0 [7]: 7730 ng/mL; half-life [8]: 48 min; AUC(0-inf) [9]: 124 ng·h/mL; clearance [10]: 66 mL/min/kg; AUC(0-inf) [11]: 1380 ng·h/mL; Cmax [12]: 3330 ng/mL; Activity [13]: Dose-dependent effect; Activity [14]: Active; Vd [15]: 2.3 L/kg; clearance [16]: 71 mL/min/kg
Nc1cncc2nc(-c3cccc(O)c3)c(-c3cccc(O)c3)nc12,inactive,–,–
Nc1nc(N)c2ncc(-c3ccc(O)cc3)nc2n1,–,4.7 µM,–
Nc1ccc2nc(-c3cccc(O)c3)c(-c3cccc(O)c3)nc2n1,inactive,–,–
CCN(CC)CCOc1cccc(-c2nc3nc(N)nc(N)c3nc2-c2cccc(OCCN(CC)CC)c2)c1,inactive,–,–
Oc1cccc(-c2nc3nc(O)nc(O)c3nc2-c2cccc(O)c2)c1,–,46 µM,–
Nc1nc(N)c2nc(-c3ccc(O)cc3)cnc2n1,–,1.2 µM,–
Nc1ccc2nc(-c3cccc(O)c3)c(-c3cccc(O)c3)nc2c1,–,17 µM,–
CCOP(=O)(OCC)Oc1cccc(-c2nc3nc(N)nc(N)c3nc2-c2cccc(OP(=O)(OCC)OCC)c2)c1,inactive,–,–
Nc1nc(N)c2ncc(-c3ccc(O)c(O)c3)nc2n1,–,5.9 µM,–

# More lines, main results first:
Activity [1],IC50 [1],SMILES,also measured
–,4 µM,Nc1ncnc2nc(-c3ccc(O)cc3)c(-c3ccc(O)cc3)nc12,–
–,0.195 µM,Nc1nc(N)c2nc(-c3ccc(O)c(O)c3)cnc2n1,–
–,4 µM,Nc1ncnc2nc(-c3cccc(O)c3)c(-c3cccc(O)c3)nc12,–
–,32.7 µM,Nc1nc(N)c2nc(-c3cccc(OCC(O)CO)c3)c(-c3cccc(OCC(O)CO)c3)nc2n1 (stereo unspecified),–
–,12.6 µM,COc1cccc(-c2nc3nc(N)nc(N)c3nc2-c2cccc(OC)c2)c1,–
–,5.1 µM,Nc1ncnc2nc(-c3ccc(O)c(O)c3)cnc12,–
–,1.3 µM,Nc1ncnc2ncc(-c3ccc(O)c(O)c3)nc12,–
–,51 µM,Nc1nc(NCCCN2CCOCC2)c2nc(-c3cccc(O)c3)c(-c3cccc(O)c3)nc2n1,–
–,8.5 µM,Nc1nc(N)c2nc(-c3ccccc3)c(-c3ccccc3)nc2n1,–
inactive,–,Nc1cncc2nc(-c3ccc(O)cc3)c(-c3ccc(O)cc3)nc12,–
–,3 µM,Nc1nc(N)c2ncc(-c3cccc(O)c3)nc2n1,–
–,2.7 µM,Nc1nc(N)c2nc(-c3ccc(O)cc3)c(-c3ccc(O)cc3)nc2n1,–
inactive,–,Nc1ccc2nc(-c3ccc(O)c(O)c3)c(-c3ccc(O)c(O)c3)nc2n1,–
–,9 µM,Oc1cccc(-c2nc3cncnc3nc2-c2cccc(O)c2)c1,–
